Screening data from PubChem.
V1R ag counter = activates human V1a receptor in oxytocin agonist counter-screen; CHO-V1R cells, Fluo-8 calcium fluorescence, agonist mode; 0% DMSO, 100% 3 nM vasopressin; activation, % at 3 µM; actives 0.25% (n = 320,000);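 active = activation above the mean activation of all tested compounds plus 3 SD, per screening run, cut at about 20% in these data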;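 note: signal is peak over basal fluorescence ratio across a 100 second FLIPR read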
OXTR potentiator = potentiates the human oxytocin receptor response | CHO-OTR cells, Fluo-8 calcium fluorescence, potentiator mode; 0% = oxytocin EC15, 100% = EC100 | activation, % at 3 µM | actives 0.061% (n = 320,000);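 active = activation above that plate's cutoff, the mean activation of tested compounds plus 3 SD, cut at about 6.6% in these data, passing the limit was not always enough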;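 note: 100% uses oxytocin at 75 nM as the full agonist control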
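Dosing: Single dose, 3.0 µM nominal final compound concentration | Material: Human OTR in CHO cells | Technique: Kinetic Fluo-8 calcium fluorescence | Benchmarks: EC15 oxytocin alone as 0%, 75 nM oxytocin as 100% | Probe or stimulus: Oxytocin at about EC15, sub-maximal agonist stimulus | Incubation: Compound 6 min at room temperature before oxytocin, 100 s read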
OX1R antag-1 = human HCRTR1 antagonism | O43613 | CHO/OX1R cells, Fluo-8 calcium fluorescence, orexin A | inhibition, % at 5 µM | actives 0.43% (n = 330,000) | AID 434989;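 active = inhibition above its plate's threshold, mean inhibition of all tested compounds on the plate plus 3 SD, cut at about 37% in these data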;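 note: 0% = orexin A challenge wells and 100% = SB-334867-A antagonist wells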
Target sequence (O43613 whole entry, looked up): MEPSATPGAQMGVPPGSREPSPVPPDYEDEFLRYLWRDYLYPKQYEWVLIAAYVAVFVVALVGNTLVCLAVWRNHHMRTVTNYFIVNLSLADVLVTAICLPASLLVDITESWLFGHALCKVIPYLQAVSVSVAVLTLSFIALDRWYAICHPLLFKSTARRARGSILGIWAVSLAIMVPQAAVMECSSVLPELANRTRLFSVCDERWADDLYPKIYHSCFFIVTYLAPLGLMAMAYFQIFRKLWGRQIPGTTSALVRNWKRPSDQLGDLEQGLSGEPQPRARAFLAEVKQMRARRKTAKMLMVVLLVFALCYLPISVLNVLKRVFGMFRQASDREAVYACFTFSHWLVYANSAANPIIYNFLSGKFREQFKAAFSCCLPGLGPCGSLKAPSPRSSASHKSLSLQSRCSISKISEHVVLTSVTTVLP
OX1R antag-2 = OX1R (human) antagonism. actives 1.8% (n = 330,000). O43613. OX1R-expressing cells, FRET antagonist read-out. inhibition, % at 6.6 µM; in the data active = inhibition mostly above about 38%, no sharp cut-off; inactive = mostly below about 40%;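 note: 0% = agonist challenge alone and 100% = reference antagonist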
OXTR ag = human OXTR agonism | CHO-OTR cells, Fluo-8 calcium fluorescence; normalized: DMSO 0%, oxytocin 100% | activation, % at 3 µM | actives 0.32% (n = 320,000) | AID 2435;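 active = activation above the mean of all tested compounds plus 3 SD, cutoff set per screening run, cut at about 20% in these data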;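 note: peak over basal fluorescence ratio from a 100 s FLIPR kinetic read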
CHO parental Ca = counter-screen for OX1R antagonists: effect in parental CHO cells | actives 0.63% (n = 330,000) | parental CHO-K1, ATP-induced calcium, Fluo-8 fluorescence | inhibition, % at 5.6 µM | AID 463079;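 active = inhibition above that plate's mean sample inhibition plus 3 SD, cut at about 26% in these data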;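 note: 0% = ATP-challenged DMSO wells and 100% = DMSO wells without ATP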
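Material: parental CHO cells / Compound: single nominal dose of 5.6 µM per compound / Signal: Fluo-8 fluorescence / Replicates: singlicate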
* hit, by the source's call. Compounds with a hit are over-represented: about 2.6% of the library has one in this group of screens.

O=C1C(NS(=O)(=O)c2cccs2)=C(N2CCN(Cc3ccccc3)CC2)C(=O)c2ccccc21 was read as V1R ag counter -1.5, OXTR potentiator -16.6, OX1R antag-1 -19.8, OX1R antag-2 36.8, OXTR ag -2.0 and CHO parental Ca -22.7.
`COc1ccccc1CC(=O)Nc1ccon1` gave V1R ag counter -0.8, OXTR potentiator -0.5, OX1R antag-1 -17.0, OX1R antag-2 6.6, OXTR ag 0.4 and CHO parental Ca -4.0.
For N#Cc1cc([N+](=O)[O-])ccc1NC(=O)COC(=O)C1CCC(=O)N1 (stereo not given) the results were V1R ag counter 1.5, OXTR potentiator 2.8, OX1R antag-1 -13.7, OX1R antag-2 42.5*, OXTR ag 1.4 and CHO parental Ca -5.0.
`CCOC(=O)NC(=O)/C(C#N)=C\Nc1sccc1C(=O)OC` gave V1R ag counter 52.6*, OXTR potentiator -7.7, OX1R antag-1 32.7, OX1R antag-2 36.4, OXTR ag 56.9* and CHO parental Ca 21.1.
Cc1ccc(S(=O)(=O)c2nnn3c2nc(N2CCOCC2)c2ccccc23)c(C)c1 was read as V1R ag counter -0.3, OXTR potentiator 0.1, OX1R antag-1 -8.6, OX1R antag-2 29.4, OXTR ag -0.1 and CHO parental Ca -15.2.
N#CCNC1CC(=O)N(c2ccccc2)C1=O (stereo not given) was read as V1R ag counter 1.3, OXTR potentiator -5.6, OX1R antag-1 -6.5, OX1R antag-2 18.8, OXTR ag 0.7 and CHO parental Ca -2.8.
`CCOc1ccc(CCNC(=O)CS(=O)Cc2nc(-c3ccccc3C)oc2C)cc1OCC` (stereo not given) gave V1R ag counter 2.5, OXTR potentiator -6.3, OX1R antag-1 16.0, OX1R antag-2 56.9*, OXTR ag -0.2 and CHO parental Ca -24.7.
`O=C(N/N=C/C=C/c1ccccc1[N+](=O)[O-])c1cccnc1` gave V1R ag counter 0.5, OXTR potentiator 0.2, OX1R antag-1 -12.6, OX1R antag-2 46.9*, OXTR ag 1.1 and CHO parental Ca -0.7.
COc1ccc(OCC(=O)Nc2cccc(NC(=O)COc3ccc(OC)cc3)n2)cc1 was read as V1R ag counter 0.1, OXTR potentiator -4.0, OX1R antag-1 -24.8, OX1R antag-2 17.1, OXTR ag 0.2 and CHO parental Ca -13.6.
Screening COc1ccccc1N(CC(=O)Nc1cc(S(=O)(=O)N(C)C)ccc1C)S(=O)(=O)c1cccs1 returned V1R ag counter 1.9, OXTR potentiator -2.5, OX1R antag-1 25.5, OX1R antag-2 34.4*, OXTR ag 0.6 and CHO parental Ca -16.3.
Screening Oc1ccccc1-c1cc(-c2ccc3c(c2)OCCO3)n[nH]1 returned V1R ag counter 4.8, OXTR potentiator -7.4, OX1R antag-1 17.5, OX1R antag-2 59.0*, OXTR ag 4.8 and CHO parental Ca -3.0.
`Nc1c(C(=O)c2ccc(Br)cc2)oc2ccccc12` gave V1R ag counter 0.2, OXTR potentiator -4.0, OX1R antag-1 -3.7, OX1R antag-2 26.8, OXTR ag -0.5 and CHO parental Ca -8.8.
For CCOc1ccc(-c2cn(-c3cccc(SC)c3)c(=O)[nH]2)cc1 the results were V1R ag counter 11.7, OXTR potentiator -11.3, OX1R antag-1 -13.4, OX1R antag-2 19.6, OXTR ag 9.0 and CHO parental Ca -7.1.
`Oc1ccc(Cl)cc1C=Nc1ccccc1Br` gave V1R ag counter 2.1, OXTR potentiator -4.0, OX1R antag-1 3.6, OX1R antag-2 8.6, OXTR ag -0.4 and CHO parental Ca -0.4.
`CCCN(C(=O)c1cc(S(=O)(=O)N(C)c2ccc(OCC)cc2)ccc1C)C1CCS(=O)(=O)C1` (stereo not given) gave V1R ag counter 0.3, OXTR potentiator 3.2, OX1R antag-1 -2.4, OX1R antag-2 3.8, OXTR ag 0.2 and CHO parental Ca -10.8.
`Cc1cccc(NC(=O)CNC(=O)c2cccc(-n3cccc3)c2)c1C` gave V1R ag counter -1.3, OXTR potentiator -8.2, OX1R antag-1 -14.3, OX1R antag-2 8.8, OXTR ag -1.3 and CHO parental Ca -17.0.
Screening Cc1c(NC(=O)c2ccc(=O)oc2)c(=O)n(-c2ccccc2)n1C returned V1R ag counter 0.1, OXTR potentiator -15.2, OX1R antag-1 -10.7, OX1R antag-2 76.5*, OXTR ag 0.5 and CHO parental Ca -5.0.
O=[N+]([O-])c1ccc(-c2nnc(CNC3CCCC3)o2)cc1 was read as V1R ag counter -0.4, OXTR potentiator 0.4, OX1R antag-1 -16.7, OX1R antag-2 63.4*, OXTR ag -0.6 and CHO parental Ca -7.4.
`O=C(COC(=O)c1ccc(Br)o1)NCc1ccc(F)cc1` gave V1R ag counter -1.1, OXTR potentiator -6.7, OX1R antag-1 0.2, OX1R antag-2 1.2, OXTR ag -1.1 and CHO parental Ca -3.3.
For O=C(NCc1ccccc1)C1CCCN1S(=O)(=O)c1ccc(Cl)cc1 (stereo not given) the results were V1R ag counter 0.2, OXTR potentiator 2.4, OX1R antag-1 -20.4, OX1R antag-2 7.2, OXTR ag -0.4 and CHO parental Ca -27.1.
Screening COc1cccc([C@@H]2Oc3ccc(OC)cc3C(=O)[C@H]2OC(=O)NCc2ccc3c(c2)OCO3)c1 returned V1R ag counter 1.6, OXTR potentiator -18.4, OX1R antag-1 -1.0, OX1R antag-2 35.2, OXTR ag 0.5 and CHO parental Ca 1.8.
For Cc1nc(NC(=O)c2ccccc2)sc1-c1csc(NCc2ccco2)n1 the results were V1R ag counter 0.5, OXTR potentiator -9.5, OX1R antag-1 4.0, OX1R antag-2 52.9*, OXTR ag 0.0 and CHO parental Ca -5.1.
For O=C(NC1CCN(Cc2ccccc2)CC1)C1CCN(S(=O)(=O)c2cccc3nsnc23)CC1 the results were V1R ag counter 0.4, OXTR potentiator -4.0, OX1R antag-1 -19.6, OX1R antag-2 71.1*, OXTR ag 0.0 and CHO parental Ca -16.5.
Screening CCOC(=O)CNC(=O)N1CCCC(C(=O)c2cccc(Cl)c2)C1 (stereo not given) returned V1R ag counter 0.3, OXTR potentiator -0.6, OX1R antag-1 -5.0, OX1R antag-2 4.0, OXTR ag -0.4 and CHO parental Ca -3.4.
Cc1ccc(S(=O)(=O)/N=C2\C(=O)c3ccccc3C([O-])=C2n2cc[n+](CCC(C)C)c2)cc1 was read as V1R ag counter -0.7, OXTR potentiator 6.3, OX1R antag-1 -14.7, OX1R antag-2 44.4*, OXTR ag -0.1 and CHO parental Ca -8.5.
Screening O=C(N/C(=C\c1ccc([N+](=O)[O-])cc1)C(=O)N1CCCCC1)c1ccccc1 returned V1R ag counter -0.5, OXTR potentiator -27.5, OX1R antag-1 -23.3, OX1R antag-2 74.8*, OXTR ag 1.7 and CHO parental Ca -6.6.
